Results reported in ChEMBL document CHEMBL1212854, “The structure-activity relationships of A-ring-substituted aromathecin topoisomerase I inhibitors strongly support a camptothecin-like binding mode” (2010).
Calls of active or inactive are those of the source. No cut-off for these calls is given here.

Key:
[1] = molecular target: T1, DNA topoisomerase 1 (Homo sapiens) (UniProt P11387); test: Inhibition of human recombinant Top1-mediated DNA cleavage at 0.1 to 100 uM after 20 mins relative to camptothecin; parameters: scale not given: the % may be the effect or the level left
T1 sequence (whole entry): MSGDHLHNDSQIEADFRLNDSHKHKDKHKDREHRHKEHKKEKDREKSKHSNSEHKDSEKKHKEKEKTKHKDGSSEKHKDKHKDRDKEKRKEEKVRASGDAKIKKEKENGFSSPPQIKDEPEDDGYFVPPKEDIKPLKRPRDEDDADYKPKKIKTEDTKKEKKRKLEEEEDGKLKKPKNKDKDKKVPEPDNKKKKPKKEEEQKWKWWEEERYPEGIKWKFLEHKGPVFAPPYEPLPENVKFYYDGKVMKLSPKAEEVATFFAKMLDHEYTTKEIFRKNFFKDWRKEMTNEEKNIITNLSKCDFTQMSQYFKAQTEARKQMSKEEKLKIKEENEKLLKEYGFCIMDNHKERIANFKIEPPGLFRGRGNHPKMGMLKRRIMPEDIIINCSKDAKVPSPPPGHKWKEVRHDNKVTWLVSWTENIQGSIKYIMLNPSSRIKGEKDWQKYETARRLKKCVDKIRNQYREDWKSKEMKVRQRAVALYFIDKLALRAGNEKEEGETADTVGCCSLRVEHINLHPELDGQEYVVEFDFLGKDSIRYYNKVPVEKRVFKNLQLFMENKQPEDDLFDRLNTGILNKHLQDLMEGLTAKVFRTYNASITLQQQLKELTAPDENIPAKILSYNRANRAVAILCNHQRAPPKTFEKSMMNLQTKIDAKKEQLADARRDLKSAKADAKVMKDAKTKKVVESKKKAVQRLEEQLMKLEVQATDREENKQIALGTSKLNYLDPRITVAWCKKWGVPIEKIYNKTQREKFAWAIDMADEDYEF
How it was run: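 Human recombinant Top1 purified from baculovirus. Substrate is a 117-bp oligonucleotide, about 2 nM, 3′-end labelled with 32P-dGTP by Klenow fill-in. Stopped with 0.5% SDS, run on 20% denaturing PAGE and phosphorimaged. Cleavage graded 0 to +++ against 1 μM camptothecin.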

MCF7 = test: Cytotoxicity against human MCF7 cells; type: functional
How it was run: (§1)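 NCI 60-cell-line screen (eight solid-tumour subpanels plus leukemia). A one-dose pass at 10−5 M came first. Selected compounds were then run at five concentrations from 10−8 to 10−4 M. GI50 is the concentration giving 50% growth inhibition.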

OVCAR-3 = test: Cytotoxicity against human OVCAR-3 cells; type: functional; how it was run: as §1
SF-539 = test: Cytotoxicity against human SF539 cells; type: functional; how it was run: as §1
SN12C = test: Cytotoxicity against human SN12C cells; type: functional; how it was run: as §1
HOP-62 = test: Cytotoxicity against human HOP62 cells; type: functional; how it was run: as §1
HCT-116 = test: Cytotoxicity against human HCT116 cells; type: functional; how it was run: as §1
UACC-62 = test: Cytotoxicity against human UACC62 cells; type: functional; how it was run: as §1
DU-145 = test: Cytotoxicity against human DU145 cells; type: functional; how it was run: as §1

| Compound | Activity [1] | GI50 (MCF7) | GI50 (OVCAR-3) | GI50 (SF-539) | GI50 (SN12C) | GI50 (HOP-62) | GI50 (HCT-116) | GI50 (UACC-62) | GI50 (DU-145) |
| --- | --- | --- | --- | --- | --- | --- | --- | --- | --- |
| CN(C)Cc1c2c(nc3cc4c(cc13)OCO4)-c1cc3ccccc3c(=O)n1C2 | 50% | – | – | – | – | – | – | – | – |
| NCCCc1c2c(nc3cc4c(cc13)OCCO4)-c1cc3ccccc3c(=O)n1C2 | 75% | 1.05 µM | 1.95 µM | 1.86 µM | 1.86 µM | 2.14 µM | 1.95 µM | 1.62 µM | 1.82 µM |
| O=c1c2ccccc2cc2n1Cc1c-2nc2cc3c(cc2c1CN1CC[C@H](O)C1)OCCO3 | 50% | 0.27 µM | 1.84 µM | 0.49 µM | 0.94 µM | 1.01 µM | 0.82 µM | 0.46 µM | 1.02 µM |
| COc1cc2c3c(n(CCCN4CCOCC4)c(=O)c2cc1OC)-c1cc2c(cc1C3=O)OCO2 [INDOTECAN] | Active | 0.37 µM | – | 0.04 µM | – | – | – | 0.03 µM | – |
| COc1cc2nc3c(c(CN4CCN(C)CC4)c2cc1OC)Cn1c-3cc2ccccc2c1=O | inactive | – | – | – | – | – | – | – | – |
| O=c1c2ccccc2cc2n1Cc1c-2nc2cc3c(cc2c1CCCN1CCOCC1)OCCO3 | 50% | 0.06 µM | 1.84 µM | 1.15 µM | 1.13 µM | 0.54 µM | 1.42 µM | 1.15 µM | 0.76 µM |
| CN(C)Cc1c2c(nc3cc4c(cc13)OCCO4)-c1cc3ccccc3c(=O)n1C2 | 75% | 0.3 µM | 2.19 µM | 2.69 µM | 2.51 µM | 3.31 µM | 1.17 µM | 1.66 µM | 2.19 µM |
| O=c1c2ccccc2cc2n1Cc1c-2nc2cc3c(cc2c1CN1CCOCC1)OCCO3 | 75% | 0.3 µM | 1.7 µM | 0.81 µM | 2.57 µM | 3.8 µM | 1.33 µM | 0.99 µM | 0.93 µM |
| O=c1c2ccccc2cc2n1Cc1c-2nc2cccc(Cl)c2c1CN1CC[C@H](O)C1 | 20% | 0.37 µM | 2.63 µM | 1.95 µM | 3.71 µM | 1.66 µM | 1.55 µM | 3.09 µM | 3.98 µM |
| Cc1cc2c(CN3CCN(C)CC3)c3c(nc2cc1F)-c1cc2ccccc2c(=O)n1C3 | 50% | 1.8 µM | 14.6 µM | 6.46 µM | 16 µM | 20.1 µM | 1.8 µM | 16.2 µM | 2.63 µM |
| O=c1c2ccccc2cc2n1Cc1c-2nc2cc3c(cc2c1CN1CC[C@H](O)C1)OCO3 | 50% | 0.07 µM | > 100 µM | 0.6 µM | 0.79 µM | 0.48 µM | 0.85 µM | 0.35 µM | – |
| O=c1c2ccccc2cc2n1Cc1c-2nc2cc3c(cc2c1CCCn1ccnc1)OCCO3 | 50% | 0.19 µM | 7.08 µM | 1.95 µM | 12.6 µM | 0.57 µM | 1.95 µM | 0.93 µM | 2.88 µM |
| CN1CCN(Cc2c3c(nc4cccc(Cl)c24)-c2cc4ccccc4c(=O)n2C3)CC1 | inactive | 1 µM | 4.17 µM | 1.51 µM | 13.8 µM | 1.86 µM | 1.41 µM | 15.5 µM | 9.77 µM |
| O=c1c2ccccc2cc2n1Cc1cc3ccccc3nc1-2 [ROSETTACIN] | 50% | 60.3 µM | > 100 µM | > 100 µM | > 100 µM | > 100 µM | 57.3 µM | > 100 µM | > 100 µM |
| COc1cc2nc3c(c(Cn4ccnc4)c2cc1OC)Cn1c-3cc2ccccc2c1=O | inactive | – | – | – | – | – | – | – | – |
| COc1cc2nc3c(c(CCl)c2cc1OC)Cn1c-3cc2ccccc2c1=O | inactive | – | – | – | – | – | – | – | – |
| O=c1c2ccccc2cc2n1Cc1c-2nc2cc3c(cc2c1CCCCl)OCCO3 | inactive | – | – | – | – | – | – | – | – |
| O=c1c2ccccc2cc2n1Cc1c-2nc2cc3c(cc2c1Cn1ccnc1)OCCO3 | 75% | 0.3 µM | 18.6 µM | 4.37 µM | 81.3 µM | 19.5 µM | > 100 µM | 21.4 µM | > 100 µM |
| COc1cc2c3c(n(CCCn4ccnc4)c(=O)c2cc1OC)-c1cc2c(cc1C3=O)OCO2 [INDIMITECAN] | Active | 0.01 µM | 0.085 µM | 0.037 µM | < 0.01 µM | < 0.01 µM | < 0.01 µM | < 0.01 µM | < 0.01 µM |
| CN1CCN(Cc2c3c(nc4cc5c(cc24)OCO5)-c2cc4ccccc4c(=O)n2C3)CC1 | 50% | 0.38 µM | 16.2 µM | 11.7 µM | 2.34 µM | 17 µM | 1.45 µM | 1.62 µM | 51.3 µM |

Further lines, with some results ahead:

| Activity [1] | Compound | GI50 (MCF7) | GI50 (OVCAR-3) | GI50 (SF-539) | GI50 (SN12C) | GI50 (HOP-62) | GI50 (HCT-116) | GI50 (UACC-62) | GI50 (DU-145) |
| --- | --- | --- | --- | --- | --- | --- | --- | --- | --- |
| 50% | O=c1c2ccccc2cc2n1Cc1c-2nc2ccc(Cl)cc2c1CNCCO | 0.23 µM | 6.46 µM | 4.36 µM | 10.2 µM | 7.24 µM | 2.14 µM | 2.04 µM | – |
| 50% | O=c1c2ccccc2cc2n1Cc1c-2nc2cc3c(cc2c1CNCCO)OCO3 | 0.28 µM | 1.55 µM | 1.35 µM | 1.91 µM | 0.66 µM | 0.95 µM | 0.47 µM | 1.82 µM |
| 75% | O=c1c2ccccc2cc2n1Cc1c-2nc2cccc(Cl)c2c1CNCCCn1ccnc1 | 0.55 µM | 4.9 µM | 1.9 µM | 6.03 µM | 2.51 µM | 1.58 µM | 7.24 µM | 1.02 µM |
| inactive | Cc1cc2c(CNCCCn3ccnc3)c3c(nc2cc1F)-c1cc2ccccc2c(=O)n1C3 | 2.21 µM | 4.68 µM | 1.1 µM | 1.8 µM | 36.7 µM | 3.05 µM | > 100 µM | 6.24 µM |
| 20% | CN1CCN(Cc2c3c(nc4ccc(Cl)cc24)-c2cc4ccccc4c(=O)n2C3)CC1 | 3.31 µM | 1.51 µM | 1.58 µM | 1.78 µM | 2.29 µM | 0.15 µM | 1.41 µM | 2.75 µM |
| 20% | O=c1c2ccccc2cc2n1Cc1c-2nc2ccc(Cl)cc2c1Cn1ccnc1 | 0.19 µM | 0.69 µM | 0.39 µM | 1.54 µM | 0.46 µM | 0.4 µM | 0.31 µM | 0.48 µM |
| inactive | COc1cc2nc3c(c(CNCCCn4ccnc4)c2cc1OC)Cn1c-3cc2ccccc2c1=O | – | – | – | – | – | – | – | – |
| 50% | O=c1c2ccccc2cc2n1Cc1c-2nc2cc3c(cc2c1CNCCCn1ccnc1)OCO3 | 0.48 µM | 4.26 µM | 2.14 µM | 5.89 µM | 5.01 µM | 1.32 µM | 3.39 µM | 2.57 µM |
| 50% | O=c1c2ccccc2cc2n1Cc1c-2nc2cc3c(cc2c1CNCCO)OCCO3 | 0.44 µM | 1.95 µM | 4.26 µM | 5.75 µM | 5.69 µM | 2.63 µM | 1.16 µM | 2.04 µM |
| 0% | O=c1c2ccccc2cc2n1Cc1c-2nc2cc3c(cc2c1CCCNCCO)OCCO3 | 0.27 µM | 1.84 µM | 0.49 µM | 0.94 µM | 1.01 µM | 0.82 µM | 0.46 µM | 1.02 µM |
| 20% | CN1CCN(Cc2c3c(nc4cc(Cl)ccc24)-c2cc4ccccc4c(=O)n2C3)CC1 | 10.9 µM | 15.1 µM | 15.1 µM | 19 µM | 18.1 µM | 13.5 µM | 17 µM | 23.4 µM |
| 20% | Cc1cc2c(CN)c3c(nc2cc1F)-c1cc2ccccc2c(=O)n1C3 | – | – | – | – | – | – | – | – |
| 20% | O=c1c2ccccc2cc2n1Cc1c-2nc2ccc(Cl)cc2c1CN1CC[C@H](O)C1 | 0.37 µM | 1.86 µM | 1.26 µM | – | 1.05 µM | 1.1 µM | 0.74 µM | 1.66 µM |
